Reference: ChEMBL document CHEMBL1144979, “Combinatorial modification of natural products: synthesis and in vitro analysis of derivatives of thiazole peptide antibiotic GE2270 A: A-ring modifications” (Bioorg Med Chem Lett, 2003)
In brackets after ≈: the same amount, converted by molar mass.

How the values were obtained:
Type in all cases: functional
[1] = system: Enterococcus faecium; experiment: In vitro antibacterial activity against Vancomycin-susceptible Enterococcus faecium BM4147.1
Method in brief: (§1)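 MICs by NCCLS broth dilution guidelines, modified by adding 0.02% bovine serum albumin to the growth medium; purified, resynthesized compounds tested against the expanded bacterial panel.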

[2] = system: Enterococcus faecalis; experiment: In vitro antibacterial activity against Vancomycin-resistant Enterococcus faecalis ATCC 51299
[3] = system: Staphylococcus aureus; experiment: In vitro antibacterial activity against methicillin sensitive Staphylococcus aureus ATCC 25923; method in brief: as §1
[4] = system: Staphylococcus aureus; experiment: In vitro antibacterial activity against methicillin resistant Staphylococcus aureus (MRSA) ATCC 33591

SMILES | MIC [1] | MIC [2] | MIC [3] | MIC [4]
CNC(=O)C[C@@H]1NC(=O)c2csc(n2)-c2ccc(-c3nc(C(=O)NCCN=C(N)N)cs3)nc2-c2csc(n2)-c2csc(n2)C(C(O)c2ccccc2)NC(=O)CNC(=O)c2nc(sc2COC)[C@H](C(C)C)NC(=O)c2nc1sc2C (some centres not stated) | 8 µg/mL (≈ 6.61 µM) | 8 µg/mL (≈ 6.61 µM) | 4 µg/mL (≈ 3.31 µM) | 8 µg/mL (≈ 6.61 µM)
CNC(=O)C[C@@H]1NC(=O)c2csc(n2)-c2ccc(-c3nc(C(=O)NCCNCCO)cs3)nc2-c2csc(n2)-c2csc(n2)C(C(O)c2ccccc2)NC(=O)CNC(=O)c2nc(sc2COC)[C@H](C(C)C)NC(=O)c2nc1sc2C (some centres not stated) | 2 µg/mL (≈ 1.65 µM) | 4 µg/mL (≈ 3.3 µM) | 2 µg/mL (≈ 1.65 µM) | 2 µg/mL (≈ 1.65 µM)
CNC(=O)C[C@@H]1NC(=O)c2csc(n2)-c2ccc(-c3nc(C(=O)N[C@@H](CCC(=O)O)C(=O)NCCCCCC(=O)O)cs3)nc2-c2csc(n2)-c2csc(n2)C(C(O)c2ccccc2)NC(=O)CNC(=O)c2nc(sc2COC)[C@H](C(C)C)NC(=O)c2nc1sc2C (some centres not stated) | – | – | > 32 µg/mL | > 32 µg/mL
CNC(=O)C[C@@H]1NC(=O)c2csc(n2)-c2ccc(-c3nc(C(=O)NCC(O)CO)cs3)nc2-c2csc(n2)-c2csc(n2)C(C(O)c2ccccc2)NC(=O)CNC(=O)c2nc(sc2COC)[C@H](C(C)C)NC(=O)c2nc1sc2C (some centres not stated) | 0.015 µg/mL (≈ 0.0125 µM) | 0.015 µg/mL (≈ 0.0125 µM) | 0.125 µg/mL (≈ 0.104 µM) | 0.06 µg/mL (≈ 0.0501 µM)
CNC(=O)C[C@@H]1NC(=O)c2csc(n2)-c2ccc(-c3nc(C(=O)N[C@@H](CC(=O)O)C(=O)NCCCCCC(=O)O)cs3)nc2-c2csc(n2)-c2csc(n2)C(C(O)c2ccccc2)NC(=O)CNC(=O)c2nc(sc2COC)[C@H](C(C)C)NC(=O)c2nc1sc2C (some centres not stated) | – | – | > 32 µg/mL | > 32 µg/mL
CNC(=O)C[C@@H]1NC(=O)c2csc(n2)-c2ccc(-c3nc(C(=O)N[C@@H](CC(=O)O)C(=O)N[C@@H](CC(=O)O)C(N)=O)cs3)nc2-c2csc(n2)-c2csc(n2)C(C(O)c2ccccc2)NC(=O)CNC(=O)c2nc(sc2COC)[C@H](C(C)C)NC(=O)c2nc1sc2C (some centres not stated) | – | – | > 32 µg/mL | > 32 µg/mL
CNC(=O)C[C@@H]1NC(=O)c2csc(n2)-c2ccc(-c3nc(C(=O)N[C@@H](CCC(=O)O)C(=O)N4CCCC[C@H]4C(N)=O)cs3)nc2-c2csc(n2)-c2csc(n2)C(C(O)c2ccccc2)NC(=O)CNC(=O)c2nc(sc2COC)[C@H](C(C)C)NC(=O)c2nc1sc2C (some centres not stated) | – | – | – | 4 µg/mL (≈ 2.93 µM)
CNC(=O)C[C@@H]1NC(=O)c2csc(n2)-c2ccc(-c3nc(C(=O)NCC[C@H](O)C(=O)O)cs3)nc2-c2csc(n2)-c2csc(n2)C(C(O)c2ccccc2)NC(=O)CNC(=O)c2nc(sc2COC)[C@H](C(C)C)NC(=O)c2nc1sc2C (some centres not stated) | 0.03 µg/mL (≈ 0.0245 µM) | 0.25 µg/mL (≈ 0.204 µM) | 4 µg/mL (≈ 3.26 µM) | 2 µg/mL (≈ 1.63 µM)
CNC(=O)C[C@@H]1NC(=O)c2csc(n2)-c2ccc(-c3nc(CNC(=O)NCC(O)CC(=O)O)cs3)nc2-c2csc(n2)-c2csc(n2)C(C(O)c2ccccc2)NC(=O)CNC(=O)c2nc(sc2COC)[C@H](C(C)C)NC(=O)c2nc1sc2C (some centres not stated) | 2 µg/mL (≈ 1.59 µM) | > 16 µg/mL | 8 µg/mL (≈ 6.37 µM) | 8 µg/mL (≈ 6.37 µM)
CNC(=O)C[C@@H]1NC(=O)c2csc(n2)-c2ccc(-c3nc(C(=O)NCCCC(=O)O)cs3)nc2-c2csc(n2)-c2csc(n2)C(C(O)c2ccccc2)NC(=O)CNC(=O)c2nc(sc2COC)[C@H](C(C)C)NC(=O)c2nc1sc2C (some centres not stated) | 0.015 µg/mL (≈ 0.0124 µM) | 0.03 µg/mL (≈ 0.0248 µM) | 0.25 µg/mL (≈ 0.207 µM) | 0.125 µg/mL (≈ 0.103 µM)
CNC(=O)C[C@@H]1NC(=O)c2csc(n2)-c2ccc(-c3nc(C(=O)NCC(O)C(=O)O)cs3)nc2-c2csc(n2)-c2csc(n2)C(C(O)c2ccccc2)NC(=O)CNC(=O)c2nc(sc2COC)[C@H](C(C)C)NC(=O)c2nc1sc2C (some centres not stated) | 0.5 µg/mL (≈ 0.412 µM) | 1 µg/mL (≈ 0.825 µM) | 4 µg/mL (≈ 3.3 µM) | 4 µg/mL (≈ 3.3 µM)
CNC(=O)C[C@@H]1NC(=O)c2csc(n2)-c2ccc(-c3nc(C(=O)NCCCN4CCOCC4)cs3)nc2-c2csc(n2)-c2csc(n2)C(C(O)c2ccccc2)NC(=O)CNC(=O)c2nc(sc2COC)[C@H](C(C)C)NC(=O)c2nc1sc2C (some centres not stated) | 0.06 µg/mL (≈ 0.0479 µM) | 0.06 µg/mL (≈ 0.0479 µM) | 0.125 µg/mL (≈ 0.0999 µM) | 0.06 µg/mL (≈ 0.0479 µM)
CNC(=O)C[C@@H]1NC(=O)c2csc(n2)-c2ccc(-c3nc(C(=O)NCC[N+]4([O-])CCOCC4)cs3)nc2-c2csc(n2)-c2csc(n2)C(C(O)c2ccccc2)NC(=O)CNC(=O)c2nc(sc2COC)[C@H](C(C)C)NC(=O)c2nc1sc2C (some centres not stated) | 0.5 µg/mL (≈ 0.399 µM) | 2 µg/mL (≈ 1.6 µM) | 1 µg/mL (≈ 0.798 µM) | 1 µg/mL (≈ 0.798 µM)
CNC(=O)C[C@@H]1NC(=O)c2csc(n2)-c2ccc(-c3nc(C(=O)NCCOCCO)cs3)nc2-c2csc(n2)-c2csc(n2)C(C(O)c2ccccc2)NC(=O)CNC(=O)c2nc(sc2COC)[C@H](C(C)C)NC(=O)c2nc1sc2C (some centres not stated) | 0.125 µg/mL (≈ 0.103 µM) | 0.06 µg/mL (≈ 0.0495 µM) | 0.25 µg/mL (≈ 0.206 µM) | 0.06 µg/mL (≈ 0.0495 µM)
